Experimental data as given in ChEMBL document CHEMBL4251626, “4β-amidotriazole linked podophyllotoxin congeners: DNA topoisomerase-IIα inhibition and potential anticancer agents for prostate cancer” (Eur J Med Chem, 2018).

Key:
NIH3T3 = assay: Antiproliferative activity against mouse NIH/3T3 cells after 48 hrs by MTT assay; format: cell-based; conditions: NIH3T3, 48 h
In short: (§1)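 Cells in DMEM/10% FBS pre-incubated 24 h at 37 °C, then compound-treated 48 h (10 mM DMSO stock diluted in medium). MTT (10 µL of 5 mg/mL) added for 4 h; formazan dissolved in DMSO, absorbance read at 570 nm. IC50 = 50% inhibitory concentration, mean of three individual experiments.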

HepG2 = assay: Antiproliferative activity against human HepG2 cells after 48 hrs by MTT assay; format: functional, cell-based; conditions: HepG2, 48 h; in short: as §1
MCF7 = assay: Antiproliferative activity against human MCF7 cells after 48 hrs by MTT assay; format: functional, cell-based; conditions: MCF7, 48 h; in short: as §1
HT-29 = assay: Antiproliferative activity against human HT-29 cells after 48 hrs by MTT assay; format: functional, cell-based; conditions: HT-29, 48 h; in short: as §1
A549 = assay: Antiproliferative activity against human A549 cells after 48 hrs by MTT assay; format: functional, cell-based; conditions: A549, 48 h; in short: as §1
DU-145 = assay: Antiproliferative activity against human DU145 cells after 48 hrs by MTT assay; format: functional, cell-based; conditions: DU-145, 48 h; in short: as §1
HeLa = assay: Antiproliferative activity against human HeLa cells after 48 hrs by MTT assay; format: functional, cell-based; in short: as §1

## COc1cc([C@@H]2c3cc4c(cc3C(NC(=O)c3cn(Cc5ccc(Cl)cc5)nn3)[C@H]3COC(=O)[C@H]23)OCO4)cc(OC)c1OC (single isomer, unassigned)
NIH3T3
  IC50: 81.3 µM
HepG2
  IC50: 3.54 µM
MCF7
  IC50: 5.3 µM
HT-29
  IC50: 23.7 µM
A549
  IC50: 8.06 µM
DU-145
  IC50: 2.37 µM
HeLa
  IC50: 3.57 µM

## COc1ccc(Cn2cc(C(=O)NC3c4cc5c(cc4[C@@H](c4cc(OC)c(OC)c(OC)c4)[C@H]4C(=O)OC[C@H]34)OCO5)nn2)cc1 (single isomer, unassigned)
NIH3T3
  IC50: 67 µM
HepG2
  IC50: 1.96 µM
MCF7
  IC50: 3.32 µM
HT-29
  IC50: 17.5 µM
A549
  IC50: 5.82 µM
DU-145
  IC50: 1.76 µM
HeLa
  IC50: 3.46 µM

## COc1cc([C@@H]2c3cc4c(cc3C(NC(=O)c3cn(-c5ccccc5)nn3)[C@H]3COC(=O)[C@H]23)OCO4)cc(OC)c1OC (single isomer, unassigned)
NIH3T3
  IC50: 53.9 µM
HepG2
  IC50: 1.94 µM
MCF7
  IC50: 1.45 µM
HT-29
  IC50: 5.37 µM
A549
  IC50: 1.82 µM
DU-145
  IC50: 1.31 µM
HeLa
  IC50: 2.47 µM

## COc1cc([C@@H]2c3cc4c(cc3C(NC(=O)c3cn(Cc5ccccc5)nn3)[C@H]3COC(=O)[C@H]23)OCO4)cc(OC)c1OC (single isomer, unassigned)
NIH3T3
  IC50: 67 µM
HepG2
  IC50: 13.1 µM
MCF7
  IC50: 13.7 µM
HT-29
  IC50: 19.1 µM
A549
  IC50: 13.3 µM
DU-145
  IC50: 17.1 µM
HeLa
  IC50: 18.8 µM

## COc1cc([C@@H]2c3cc4c(cc3C(NC(=O)c3cn(Cc5cccc(Oc6ccccc6)c5)nn3)[C@H]3COC(=O)[C@H]23)OCO4)cc(OC)c1OC (single isomer, unassigned)
NIH3T3
  IC50: 88.4 µM
HepG2
  IC50: 6.6 µM
MCF7
  IC50: 4.4 µM
HT-29
  IC50: 40.5 µM
A549
  IC50: 8.65 µM
DU-145
  IC50: 5.68 µM
HeLa
  IC50: 22.7 µM

## COc1cc(OC)cc(-n2cc(C(=O)NC3c4cc5c(cc4[C@@H](c4cc(OC)c(OC)c(OC)c4)[C@H]4C(=O)OC[C@H]34)OCO5)nn2)c1 (single isomer, unassigned)
NIH3T3
  IC50: 77 µM
HepG2
  IC50: 13.8 µM
MCF7
  IC50: 8.66 µM
HT-29
  IC50: 19.6 µM
A549
  IC50: 17.7 µM
DU-145
  IC50: 11.7 µM
HeLa
  IC50: 17 µM

## COc1cc(Cn2cc(C(=O)NC3c4cc5c(cc4[C@@H](c4cc(OC)c(OC)c(OC)c4)[C@H]4C(=O)OC[C@H]34)OCO5)nn2)cc(OC)c1OC (single isomer, unassigned)
NIH3T3
  IC50: 62 µM
HepG2
  IC50: 0.957 µM
MCF7
  IC50: 7.34 µM
HT-29
  IC50: 8.54 µM
A549
  IC50: 14.7 µM
DU-145
  IC50: 8.54 µM
HeLa
  IC50: 10.2 µM

## COc1cccc(Cn2cc(C(=O)NC3c4cc5c(cc4[C@@H](c4cc(OC)c(OC)c(OC)c4)[C@H]4C(=O)OC[C@H]34)OCO5)nn2)c1 (single isomer, unassigned)
NIH3T3
  IC50: 74.1 µM
HepG2
  IC50: 9.88 µM
MCF7
  IC50: 7.71 µM
HT-29
  IC50: 31.3 µM
A549
  IC50: 21.3 µM
DU-145
  IC50: 12.4 µM
HeLa
  IC50: 22.6 µM

## COc1cc([C@@H]2c3cc4c(cc3C(NC(=O)c3cn(Cc5ccc(F)cc5)nn3)[C@H]3COC(=O)[C@H]23)OCO4)cc(OC)c1OC (single isomer, unassigned)
NIH3T3
  IC50: 91.1 µM
HepG2
  IC50: 34.1 µM
MCF7
  IC50: 19.1 µM
HT-29
  IC50: 78.3 µM
A549
  IC50: 75.7 µM
DU-145
  IC50: 22.8 µM
HeLa
  IC50: 29 µM

## COc1cc([C@@H]2c3cc4c(cc3C(NC(=O)c3cn(-c5ccc(F)cc5)nn3)[C@H]3COC(=O)[C@H]23)OCO4)cc(OC)c1OC (single isomer, unassigned)
NIH3T3
  IC50: 98.1 µM
HepG2
  IC50: 10.9 µM
MCF7
  IC50: 6.7 µM
HT-29
  IC50: 13.8 µM
A549
  IC50: 14.1 µM
DU-145
  IC50: 9.44 µM
HeLa
  IC50: 78.6 µM

## COc1cc([C@@H]2c3cc4c(cc3C(NC(=O)c3cn(Cc5ccc6c(c5)OCO6)nn3)[C@H]3COC(=O)[C@H]23)OCO4)cc(OC)c1OC (single isomer, unassigned)
NIH3T3
  IC50: 69.5 µM
HepG2
  IC50: 26.6 µM
MCF7
  IC50: 34.5 µM
HT-29
  IC50: 36.4 µM
A549
  IC50: 34.5 µM
DU-145
  IC50: 27.7 µM
HeLa
  IC50: 32.9 µM

## COc1cc(Cn2cc(C(=O)NC3c4cc5c(cc4[C@@H](c4cc(OC)c(OC)c(OC)c4)[C@H]4C(=O)OC[C@H]34)OCO5)nn2)cc(OC)c1 (single isomer, unassigned)
NIH3T3
  IC50: 81.3 µM
HepG2
  IC50: 14.2 µM
MCF7
  IC50: 13.9 µM
HT-29
  IC50: 27.4 µM
A549
  IC50: 32.4 µM
DU-145
  IC50: 14.6 µM
HeLa
  IC50: 25.8 µM

## COc1ccc(Cn2cc(C(=O)NC3c4cc5c(cc4[C@@H](c4cc(OC)c(OC)c(OC)c4)[C@H]4C(=O)OC[C@H]34)OCO5)nn2)cc1OC (single isomer, unassigned)
NIH3T3
  IC50: 83.8 µM
HepG2
  IC50: 12.7 µM
MCF7
  IC50: 12.2 µM
HT-29
  IC50: 13.5 µM
A549
  IC50: 19.6 µM
DU-145
  IC50: 13.5 µM
HeLa
  IC50: 12.4 µM

## COc1cc([C@@H]2c3cc4c(cc3C(NC(=O)c3cn(-c5ccc6c(c5)OCO6)nn3)[C@H]3COC(=O)[C@H]23)OCO4)cc(OC)c1OC (single isomer, unassigned)
NIH3T3
  IC50: 67.2 µM
HepG2
  IC50: 9.94 µM
MCF7
  IC50: 7.61 µM
HT-29
  IC50: 17.9 µM
A549
  IC50: 0.974 µM
DU-145
  IC50: 8.92 µM
HeLa
  IC50: 47.7 µM

## COc1cc([C@@H]2c3cc4c(cc3C(NC(=O)c3cn(-c5cc(OC)c(OC)c(OC)c5)nn3)[C@H]3COC(=O)[C@H]23)OCO4)cc(OC)c1OC (single isomer, unassigned)
NIH3T3
  IC50: 79.6 µM
HepG2
  IC50: 0.957 µM
MCF7
  IC50: 7.34 µM
HT-29
  IC50: 8.54 µM
A549
  IC50: 14.7 µM
DU-145
  IC50: 8.54 µM
HeLa
  IC50: 10.2 µM

## COc1cc([C@@H]2c3cc4c(cc3C(NC(=O)c3cn(Cc5ccc(C(F)(F)F)cc5)nn3)[C@H]3COC(=O)[C@H]23)OCO4)cc(OC)c1OC (single isomer, unassigned)
NIH3T3
  IC50: 75.5 µM
HepG2
  IC50: 20.4 µM
MCF7
  IC50: 21.9 µM
HT-29
  IC50: 66.4 µM
A549
  IC50: 27.8 µM
DU-145
  IC50: 32.9 µM
HeLa
  IC50: 26.6 µM

## COc1ccc(-n2cc(C(=O)NC3c4cc5c(cc4[C@@H](c4cc(OC)c(OC)c(OC)c4)[C@H]4C(=O)OC[C@H]34)OCO5)nn2)cc1OC (single isomer, unassigned)
NIH3T3
  IC50: 66.2 µM
HepG2
  IC50: 11.7 µM
MCF7
  IC50: 8.04 µM
HT-29
  IC50: 15.1 µM
A549
  IC50: 12.2 µM
DU-145
  IC50: 14.5 µM
HeLa
  IC50: 18.6 µM

## COc1cc([C@@H]2c3cc4c(cc3[C@H](O)[C@H]3COC(=O)[C@H]23)OCO4)cc(OC)c1OC [PODOFILOX]
HepG2
  IC50: 6.63 µM
MCF7
  IC50: 3.06 µM
HT-29
  IC50: 4.78 µM
A549
  IC50: 4.6 µM
DU-145
  IC50: 4.15 µM
HeLa
  IC50: 3.45 µM
